# Source: ChEMBL document CHEMBL1131239, “Orally active benzamide antipsychotic agents with affinity for dopamine D2, serotonin 5-HT1A, and adrenergic alpha1 receptors” (J Med Chem, 1998)
# Legend:
# [1] = target: T1, 5-hydroxytryptamine receptor 1A (Rattus norvegicus, UniProt P19327); test: Compound was evaluated for its binding affinity against 5-hydroxytryptamine 1A receptor from rat cerebral cortex; type: tissue-based
# T1 sequence (P19327 whole entry): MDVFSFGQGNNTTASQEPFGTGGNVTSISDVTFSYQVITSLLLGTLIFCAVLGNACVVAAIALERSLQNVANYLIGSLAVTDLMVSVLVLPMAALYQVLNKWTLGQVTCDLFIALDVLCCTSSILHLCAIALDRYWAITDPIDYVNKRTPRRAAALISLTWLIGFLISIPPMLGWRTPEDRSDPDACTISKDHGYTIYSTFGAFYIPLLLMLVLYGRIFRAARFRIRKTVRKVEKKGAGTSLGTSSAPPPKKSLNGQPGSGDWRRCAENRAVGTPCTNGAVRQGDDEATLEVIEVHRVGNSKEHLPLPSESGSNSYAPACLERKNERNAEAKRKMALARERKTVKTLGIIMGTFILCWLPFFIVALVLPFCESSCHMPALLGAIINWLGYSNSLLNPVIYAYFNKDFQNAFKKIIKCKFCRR
# [2] = target: T2, Adrenergic receptor alpha-1 (Rattus norvegicus, UniProt P15823+P23944+P43140); test: Binding affinity against Alpha-1 adrenergic receptor from rat cerebral cortex; type: tissue-based
# T2 sequence (P15823 whole entry): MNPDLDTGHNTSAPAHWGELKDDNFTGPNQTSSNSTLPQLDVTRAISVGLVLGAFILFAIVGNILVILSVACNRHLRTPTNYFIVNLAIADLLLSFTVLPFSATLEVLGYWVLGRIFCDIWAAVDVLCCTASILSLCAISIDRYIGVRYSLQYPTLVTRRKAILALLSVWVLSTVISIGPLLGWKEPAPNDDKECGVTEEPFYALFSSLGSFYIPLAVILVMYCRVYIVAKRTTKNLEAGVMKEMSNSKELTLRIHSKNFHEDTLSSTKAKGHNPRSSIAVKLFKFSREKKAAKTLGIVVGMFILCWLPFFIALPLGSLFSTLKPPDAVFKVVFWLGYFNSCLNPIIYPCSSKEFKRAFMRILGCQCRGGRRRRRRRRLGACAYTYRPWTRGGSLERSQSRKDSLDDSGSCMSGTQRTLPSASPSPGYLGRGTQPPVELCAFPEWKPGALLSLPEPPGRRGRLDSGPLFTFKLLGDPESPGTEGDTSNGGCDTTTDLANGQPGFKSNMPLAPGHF
# T2 sequence (P23944 whole entry): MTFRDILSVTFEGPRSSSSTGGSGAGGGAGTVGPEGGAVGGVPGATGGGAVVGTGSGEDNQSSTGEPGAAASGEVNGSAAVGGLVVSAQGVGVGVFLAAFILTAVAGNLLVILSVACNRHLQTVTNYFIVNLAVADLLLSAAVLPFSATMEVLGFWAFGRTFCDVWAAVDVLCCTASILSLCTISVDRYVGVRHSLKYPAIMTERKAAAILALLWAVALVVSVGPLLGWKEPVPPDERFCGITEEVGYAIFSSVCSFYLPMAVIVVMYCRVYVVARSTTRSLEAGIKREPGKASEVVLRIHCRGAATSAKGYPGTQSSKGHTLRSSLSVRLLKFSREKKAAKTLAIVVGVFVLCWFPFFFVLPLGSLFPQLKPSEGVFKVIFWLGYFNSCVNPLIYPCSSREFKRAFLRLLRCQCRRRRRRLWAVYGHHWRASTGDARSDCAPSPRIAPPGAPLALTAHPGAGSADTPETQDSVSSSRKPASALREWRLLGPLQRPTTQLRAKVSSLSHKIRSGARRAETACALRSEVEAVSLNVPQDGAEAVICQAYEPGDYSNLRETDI
# T2 sequence (P43140 whole entry): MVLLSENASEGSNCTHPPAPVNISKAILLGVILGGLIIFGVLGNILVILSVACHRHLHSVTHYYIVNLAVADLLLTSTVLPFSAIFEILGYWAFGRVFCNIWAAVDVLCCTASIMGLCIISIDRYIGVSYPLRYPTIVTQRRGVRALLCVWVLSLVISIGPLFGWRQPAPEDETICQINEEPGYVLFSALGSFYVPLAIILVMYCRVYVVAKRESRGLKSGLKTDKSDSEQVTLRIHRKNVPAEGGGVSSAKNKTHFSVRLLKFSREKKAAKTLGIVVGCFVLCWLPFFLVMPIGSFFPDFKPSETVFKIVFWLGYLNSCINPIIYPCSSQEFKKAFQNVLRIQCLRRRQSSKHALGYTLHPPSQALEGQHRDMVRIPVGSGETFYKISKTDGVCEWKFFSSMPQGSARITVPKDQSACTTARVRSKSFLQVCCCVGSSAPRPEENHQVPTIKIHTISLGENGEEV
# [3] = system: Rattus norvegicus; test: compound was tested for antipsychotic activity by conditioned avoidance response(CAR) assay in rats with a pretreatment period of 30 min upon intra peritoneal administration at a concentration of 1 mg/kg.; type: functional
# Summary of the method: (§1)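 Trained rats (N = 4) were run in 1-h sessions on two consecutive days, with the experimenter blind to drug and dose. Fed rats had food and water until placed in the test chambers. Fasted rats had no food overnight before the experiment.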
# [4] = system: Rattus norvegicus; test: compound was tested for antipsychotic activity by conditioned avoidance response(CAR) assay in rats with a pretreatment period of 30 min upon intra peritoneal administration at a concentration of 15 mg/kg.; type: functional
# [5] = system: Rattus norvegicus; test: Percent catalepsy in male Spargue-Dawley rat at pretreatment time 240 mins and when administered ip at dose 50 mg/kg; type: functional; conditions: route intraperitoneal
# Summary of the method: (§2)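 Catalepsy in rats, groups of five per drug treatment, scored blind to drug and dose. Each session included a saline or vehicle negative control and a haloperidol 2 mg/kg positive control. Deaths during the experiment were recorded in the catalepsy column as number dead out of five.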
# [6] = system: Rattus norvegicus; test: compound was tested for antipsychotic activity by conditioned avoidance response(CAR) assay in rats with a pretreatment period of 240 min upon intra peritoneal administration at a concentration of 2.5 mg/kg.; type: functional; summary of the method: as §1
# [7] = system: Rattus norvegicus; test: compound was tested for antipsychotic activity by conditioned avoidance response(CAR) assay in rats with a pretreatment period of 240 min upon peroral administration at a concentration of 20 mg/kg.; type: functional; conditions: route oral; summary of the method: as §1
# [8] = system: Rattus norvegicus; test: compound was tested for antipsychotic activity by conditioned avoidance response(CAR) assay in rats with a pretreatment period of 30 min upon intra peritoneal administration at a concentration of 2.5 mg/kg.; type: functional; summary of the method: as §1
# [9] = system: Rattus norvegicus; test: compound was tested for antipsychotic activity by conditioned avoidance response(CAR) assay in rats with a pretreatment period of 30 min upon intra peritoneal administration at a concentration of 5 mg/kg.; type: functional
# Summary of the method: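 Rat conditioned avoidance test modified from Martin et al. Trained rats (N = 4) were run in 1-h sessions on two consecutive days. Fed animals had food and water until placed in the test chambers. Dosing was ip with 30 min pretreatment, and activity was expressed as percent inhibition at the stated dose.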
# [10] = system: Rattus norvegicus; test: compound was tested for antipsychotic activity by conditioned avoidance response(CAR) assay in rats with a pretreatment period of 60 min upon peroral administration at a concentration of 20 mg/kg.; type: functional; conditions: route oral
# [11] = system: Rattus norvegicus; test: Percent catalepsy in male Spargue-Dawley rat at pretreatment time 60 mins and when administered ip at dose 50 mg/kg; type: functional; conditions: route intraperitoneal; summary of the method: as §2
structure (smiles),measurement,setting,value
CCN(CC)C(=O)c1cccc(CN2CCN(c3ccccc3OC(C)C)CC2)c1,Ki,[1],2.1 nM
same,Ki,[2],4.4 nM
same,inhibition in vivo at 1 mg/kg,[3],-65.1%
same,inhibition in vivo at 15 mg/kg,[4],-94.5%
same,Catalepsy,[5],36.8%
same,inhibition in vivo at 2.5 mg/kg,[6],-44.4%
same,inhibition in vivo at 20 mg/kg,[7],-44.6%
same,inhibition in vivo at 2.5 mg/kg,[8],-60%
same,inhibition in vivo at 5 mg/kg,[9],-96.2%
same,inhibition in vivo at 20 mg/kg,[10],-93.4%
same,Catalepsy,[11],76.9%
